Experimental data reported in ChEMBL document CHEMBL3992536, “Discovery of a Novel Series of Orally Bioavailable and CNS Penetrant Glucagon-like Peptide-1 Receptor (GLP-1R) Noncompetitive Antagonists Based on a 1,3-Disubstituted-7-aryl-5,5-bis(trifluoromethyl)-5,8-dihydropyrimido[4,5-d]pyrimidine-2,4(1H,3H)-dione Core” (J Med Chem, 2017).
The source made the active and inactive calls. The rule behind the calls is not given here.

Experiments:
[1] = target: T1, Glucagon-like peptide 1 receptor (Homo sapiens, UniProt P43220); experiment: Antagonist activity at human GLP-1R expressed in TREx293 cells co-expressing cAMP sensitive luciferase assessed as inhibition of GLP1 (7 to 36 residues) amide-induced cAMP accumulation after 90 mins by GloSensor cAMP assay; type: functional, cell-based
T1 sequence (P43220 whole entry, the tested form may be a part): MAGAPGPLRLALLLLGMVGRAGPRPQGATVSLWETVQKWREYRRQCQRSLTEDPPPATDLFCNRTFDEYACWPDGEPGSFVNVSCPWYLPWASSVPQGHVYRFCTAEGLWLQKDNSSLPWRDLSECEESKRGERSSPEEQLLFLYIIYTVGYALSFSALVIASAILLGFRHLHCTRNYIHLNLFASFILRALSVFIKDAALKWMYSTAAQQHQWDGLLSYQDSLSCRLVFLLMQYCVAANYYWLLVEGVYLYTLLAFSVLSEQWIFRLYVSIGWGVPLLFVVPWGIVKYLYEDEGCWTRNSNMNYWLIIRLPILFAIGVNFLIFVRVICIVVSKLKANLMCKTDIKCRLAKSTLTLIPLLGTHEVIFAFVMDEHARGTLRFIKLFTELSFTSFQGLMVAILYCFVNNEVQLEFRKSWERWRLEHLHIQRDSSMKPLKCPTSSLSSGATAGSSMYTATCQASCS
How it was run: (§1)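 GloSensor cAMP luminescence read-out in TREx293 HEK cells expressing GLP-1R. IC50 and pIC50 come from the concentration–response curves. n = 3, reported as average ± SEM.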

[2] = target: T1, Glucagon-like peptide 1 receptor; experiment: Antagonist activity at human GLP-1R expressed in TREx293 cells co-expressing cAMP sensitive luciferase assessed as inhibition of exendin-4-induced cAMP accumulation after 90 mins by GloSensor cAMP assay; type: functional, cell-based; how it was run: as §1
[3] = target: T1, Glucagon-like peptide 1 receptor; experiment: Antagonist activity at human GLP-1R expressed in TREx293 cells co-expressing cAMP sensitive luciferase assessed as inhibition of GLP1 (7 to 36 residues) amide-induced cAMP accumulation after 90 mins by GloSensor cAMP assay relative to GLP-1; type: functional, cell-based
How it was run: (§2)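 TREx293 HEK cells expressing GLP-1R, GloSensor cAMP read-out. The minimum response is expressed as % of the GLP-1 response (GLP-1 min). n = 3, average ± SEM.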

[4] = target: T1, Glucagon-like peptide 1 receptor; experiment: Antagonist activity at human GLP-1R expressed in TREx293 cells co-expressing cAMP sensitive luciferase assessed as inhibition of exendin-4-induced cAMP accumulation after 90 mins by GloSensor cAMP assay relative to GLP-1; type: functional, cell-based; how it was run: as §2
[5] = Plasma clearance in Sprague-Dawley rat at 1 mg/kg, iv or 3 mg/kg via oral gavage by LC-MS/MS analysis; type: ADME, organism-based
How it was run: (§3)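 Rat PK study with dosing at 1 mg/kg iv and 3 mg/kg po. The study reports plasma clearance (mL min⁻¹ kg⁻¹), t1/2 (min), Vss (L/kg) and oral bioavailability F (%).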

[6] = Half life in Sprague-Dawley rat at 1 mg/kg, iv or 3 mg/kg via oral gavage by LC-MS/MS analysis; type: ADME, organism-based; conditions: in vivo; how it was run: as §3
[7] = Volume of distribution at steady state in Sprague-Dawley rat at 1 mg/kg, iv or 3 mg/kg via oral gavage by LC-MS/MS analysis; type: ADME, organism-based; conditions: in vivo, read-out: Vdss; how it was run: as §3
Glucagon receptor = Glucagon receptor (Homo sapiens, UniProt P47871); experiment: Antagonist activity at glucagon receptor (unknown origin)
Chain of Glucagon receptor (P47871 whole entry, the tested form may be a part): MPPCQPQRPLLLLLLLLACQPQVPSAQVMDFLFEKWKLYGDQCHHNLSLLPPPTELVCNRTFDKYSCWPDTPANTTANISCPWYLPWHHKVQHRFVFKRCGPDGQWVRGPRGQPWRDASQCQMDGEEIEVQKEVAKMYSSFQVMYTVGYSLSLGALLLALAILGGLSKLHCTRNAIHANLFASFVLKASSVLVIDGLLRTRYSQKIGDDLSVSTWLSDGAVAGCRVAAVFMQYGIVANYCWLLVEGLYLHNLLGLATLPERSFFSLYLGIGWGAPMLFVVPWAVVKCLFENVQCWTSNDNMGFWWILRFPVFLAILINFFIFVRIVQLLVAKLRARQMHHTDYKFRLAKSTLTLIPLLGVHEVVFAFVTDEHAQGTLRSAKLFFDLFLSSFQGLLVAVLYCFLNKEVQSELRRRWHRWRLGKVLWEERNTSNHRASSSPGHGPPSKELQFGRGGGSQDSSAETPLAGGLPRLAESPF

[8] = target: T1, Glucagon-like peptide 1 receptor; experiment: Non-competitive antagonism/negative allosteric modulation of human GLP-1R expressed in TREx293 cells co-expressing cAMP sensitive luciferase assessed as inhibition of fixed concentration of GLP1 (7 to 36 residues) amide-induced cAMP accumulation by measuring decrease in GLP-1 maximum response at 0.3 to 10 uM after 90 mins by GloSensor cAMP assay; type: functional, cell-based
How it was run: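 A full GLP-1 (7−36) amide concentration–response curve is run in GLP-1R TREx293 HEK cells with GloSensor cAMP detection. It is repeated in the presence of increasing fixed concentrations of antagonist, and the decrease in the GLP-1 maximal response is followed. n = 3.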

[9] = target: T2, Glucagon-like peptide 1 receptor (Mus musculus) (UniProt O35659); experiment: Antagonist activity at GLP-1R in C57BL/6J mouse primary islets assessed as inhibition of exendin-4-induced increase in glucose-stimulated insulin secretion at 1 uM after 60 mins by radio-immunoassay
T2 sequence (whole entry): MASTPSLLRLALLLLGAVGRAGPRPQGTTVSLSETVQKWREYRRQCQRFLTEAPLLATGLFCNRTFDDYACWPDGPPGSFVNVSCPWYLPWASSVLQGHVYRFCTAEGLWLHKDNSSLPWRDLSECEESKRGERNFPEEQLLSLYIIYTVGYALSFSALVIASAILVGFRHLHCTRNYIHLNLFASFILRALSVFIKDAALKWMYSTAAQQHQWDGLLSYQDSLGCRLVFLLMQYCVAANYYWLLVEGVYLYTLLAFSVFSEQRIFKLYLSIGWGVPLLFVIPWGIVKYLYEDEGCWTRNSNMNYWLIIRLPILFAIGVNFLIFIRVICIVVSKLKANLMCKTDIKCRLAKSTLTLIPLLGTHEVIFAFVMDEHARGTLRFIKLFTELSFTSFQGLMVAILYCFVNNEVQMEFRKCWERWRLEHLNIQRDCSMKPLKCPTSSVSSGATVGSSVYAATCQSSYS

Cytochrome P450 1A2 = target: T3, Cytochrome P450 1A2 (Homo sapiens, UniProt P05177); experiment: Inhibition of CYP1A2 in human liver microsomes using phenacetin as substrate preincubated for 15 mins followed by NADPH addition measured after 8 mins by LC-MS/MS analysis; type: ADME
T3 sequence (P05177 whole entry): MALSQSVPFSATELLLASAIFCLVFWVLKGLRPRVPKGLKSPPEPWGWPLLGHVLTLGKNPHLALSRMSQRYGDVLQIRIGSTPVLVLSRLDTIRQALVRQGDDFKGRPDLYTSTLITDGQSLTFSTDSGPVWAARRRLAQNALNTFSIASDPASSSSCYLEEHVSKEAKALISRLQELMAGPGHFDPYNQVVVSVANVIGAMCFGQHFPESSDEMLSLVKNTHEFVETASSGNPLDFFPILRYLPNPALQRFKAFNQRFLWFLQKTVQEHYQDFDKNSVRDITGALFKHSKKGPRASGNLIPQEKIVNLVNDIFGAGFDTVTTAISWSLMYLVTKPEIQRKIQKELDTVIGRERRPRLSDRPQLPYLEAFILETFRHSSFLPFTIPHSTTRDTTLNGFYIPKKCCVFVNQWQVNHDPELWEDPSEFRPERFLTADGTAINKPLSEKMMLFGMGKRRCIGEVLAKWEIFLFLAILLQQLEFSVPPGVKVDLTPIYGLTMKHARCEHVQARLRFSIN

Cytochrome P450 2C9 = Cytochrome P450 2C9 (Homo sapiens, UniProt P11712); experiment: Inhibition of CYP2C9 in human liver microsomes using diclofenac as substrate preincubated for 15 mins followed by NADPH addition measured after 8 mins by LC-MS/MS analysis; type: ADME
Chain of Cytochrome P450 2C9 (P11712 whole entry): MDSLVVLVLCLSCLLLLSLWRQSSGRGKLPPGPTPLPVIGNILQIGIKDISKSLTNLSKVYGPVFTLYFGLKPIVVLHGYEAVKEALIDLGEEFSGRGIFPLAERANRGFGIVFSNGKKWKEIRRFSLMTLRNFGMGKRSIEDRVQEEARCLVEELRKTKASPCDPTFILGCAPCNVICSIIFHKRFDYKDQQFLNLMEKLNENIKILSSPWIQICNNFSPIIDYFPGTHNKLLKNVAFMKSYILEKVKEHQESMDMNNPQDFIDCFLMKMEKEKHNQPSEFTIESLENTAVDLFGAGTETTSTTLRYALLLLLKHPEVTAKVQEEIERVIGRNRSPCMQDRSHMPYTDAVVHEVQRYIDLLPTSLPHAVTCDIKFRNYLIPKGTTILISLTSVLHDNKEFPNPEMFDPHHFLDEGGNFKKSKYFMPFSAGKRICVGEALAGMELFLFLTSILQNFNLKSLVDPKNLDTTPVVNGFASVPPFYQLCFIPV

Cytochrome P450 3A4 = Cytochrome P450 3A4 (Homo sapiens, UniProt P08684); experiment: Inhibition of CYP3A4 in human liver microsomes using midazolam as substrate preincubated for 15 mins followed by NADPH addition measured after 8 mins by LC-MS/MS analysis; type: ADME
Chain of Cytochrome P450 3A4 (P08684 whole entry): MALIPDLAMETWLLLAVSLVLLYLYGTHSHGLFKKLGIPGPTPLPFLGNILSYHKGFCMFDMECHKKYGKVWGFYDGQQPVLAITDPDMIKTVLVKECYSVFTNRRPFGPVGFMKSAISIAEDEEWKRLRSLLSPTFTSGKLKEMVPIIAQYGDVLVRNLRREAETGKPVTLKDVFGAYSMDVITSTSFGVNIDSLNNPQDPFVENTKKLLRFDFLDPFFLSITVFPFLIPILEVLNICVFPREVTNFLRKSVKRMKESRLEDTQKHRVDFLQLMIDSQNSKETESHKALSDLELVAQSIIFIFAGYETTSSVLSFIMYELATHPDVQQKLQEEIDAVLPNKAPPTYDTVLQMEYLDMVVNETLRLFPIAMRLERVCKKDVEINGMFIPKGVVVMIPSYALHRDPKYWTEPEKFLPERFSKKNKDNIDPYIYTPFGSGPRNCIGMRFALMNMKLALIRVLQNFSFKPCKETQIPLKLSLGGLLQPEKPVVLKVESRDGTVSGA

Cytochrome P450 2D6 = Cytochrome P450 2D6 (Homo sapiens, UniProt P10635); experiment: Inhibition of CYP2D6 in human liver microsomes using dextromethorphan as substrate preincubated for 15 mins followed by NADPH addition measured after 8 mins by LC-MS/MS analysis; type: ADME
Chain of Cytochrome P450 2D6 (P10635 whole entry): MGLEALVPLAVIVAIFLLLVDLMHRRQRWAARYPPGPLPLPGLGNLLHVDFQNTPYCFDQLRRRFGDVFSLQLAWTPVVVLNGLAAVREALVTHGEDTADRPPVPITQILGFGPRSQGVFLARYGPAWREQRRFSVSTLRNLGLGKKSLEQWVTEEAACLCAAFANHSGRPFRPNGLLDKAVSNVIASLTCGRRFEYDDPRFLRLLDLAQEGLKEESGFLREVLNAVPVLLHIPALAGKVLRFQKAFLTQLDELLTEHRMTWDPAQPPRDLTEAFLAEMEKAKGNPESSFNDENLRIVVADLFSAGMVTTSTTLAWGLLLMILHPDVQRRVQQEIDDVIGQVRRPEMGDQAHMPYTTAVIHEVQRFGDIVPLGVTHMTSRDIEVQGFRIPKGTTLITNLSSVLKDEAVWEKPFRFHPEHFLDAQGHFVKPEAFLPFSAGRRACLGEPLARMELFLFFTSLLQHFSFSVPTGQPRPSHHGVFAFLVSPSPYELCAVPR

[10] = Fraction unbound in rat plasma at 5 uM after 4 hrs by LC-MS/MS based equilibrium dialysis method; type: ADME, cell-free
[11] = Fraction unbound in human plasma at 5 uM after 4 hrs by LC-MS/MS based equilibrium dialysis method; type: ADME, cell-free
[12] = Drug uptake in Sprague-Dawley rat plasma at 3 mg/kg via oral gavage after 1 hr by LC-MS/MS analysis; type: ADME, organism-based
How it was run: (§4)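 Rat distribution study: single 3 mg/kg oral dose. Plasma (ng/mL) and brain concentrations are measured at 1 h, and brain/plasma Kp is calculated from them.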

[13] = Drug uptake in Sprague-Dawley rat brain at 3 mg/kg via oral gavage after 1 hr by LC-MS/MS analysis; type: ADME, organism-based; conditions: read-out: Drug uptake; how it was run: as §4
[14] = Ratio of drug level in Sprague-Dawley rat brain to plasma at 3 mg/kg via oral gavage after 1 hr by LC-MS/MS analysis; type: ADME, organism-based; how it was run: as §4
[15] = Oral bioavailability in Sprague-Dawley rat at 3 mg/kg via gavage by LC-MS/MS analysis; type: ADME, organism-based; conditions: in vivo; how it was run: as §3
Rattus norvegicus [16] = experiment: Decrease in blood insulin level in Sprague-Dawley rat at 10 mg/kg, po pretreated for 30 mins followed by glucose challenge measured up to 150 mins by oral glucose tolerance test; type: functional, organism-based
How it was run: (§5)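 OGTT in male Sprague-Dawley rats with surgically implanted carotid cannulae, randomized to compound (10 mg/kg po) or vehicle. Dosing is 30 min before a 2 g/kg glucose gavage at time 0. Carotid blood is sampled at intervals for whole blood glucose and insulin.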

Rattus norvegicus [17] = experiment: Increase in blood glucose level in Sprague-Dawley rat at 10 mg/kg, po pretreated for 30 mins followed by glucose challenge measured up to 150 mins by oral glucose tolerance test; type: functional, organism-based; how it was run: as §5
[18] = target: T1, Glucagon-like peptide 1 receptor; experiment: Antagonist activity at GLP-1R (unknown origin)

Row | Compound | IC50 [1] [µM] | IC50 [2] [µM] | Emin [3] [%] | Emin [4] [%] | clearance [5] [mL/min/kg] | half-life [6] [h] | Vd [7] [L/kg] | IC50 (Glucagon receptor) [µM] | inhibition [8] | inhibition [9] | IC50 (Cytochrome P450 1A2) [µM] | IC50 (Cytochrome P450 2C9) [µM] | IC50 (Cytochrome P450 3A4) [µM] | IC50 (Cytochrome P450 2D6) [µM] | fraction unbound at 4 h, 5 µM [10] | fraction unbound at 4 h, 5 µM [11] | concentration at 1 h [12] [ng/mL] | concentration at 1 h [13] [ng/g] | Kp at 1 h [14] | bioavailability [15] [%] | further results
1 | Cn1c2c(c(=O)n(C)c1=O)C(C(F)(F)F)(C(F)(F)F)N=C(c1cccc([N+](=O)[O-])c1)N2 | 0.61 | 0.69 | 16.4 | 15.5 | 3.64 | 0.7 | 0.22 | > 30 | Dose-dependent effect | Active | 25 | 0.47 | > 30 | 21.2 | 0.005 | 0.005 | 76.7 | 2.4 | 0.02 |  | 
2 | COc1cccc(C2=NC(C(F)(F)F)(C(F)(F)F)c3c(n(-c4ccc(Cl)cc4)c(=O)[nH]c3=O)N2)c1 | 5.9 | 5.8 | 16.8 | 23.9 | 36.4 | 2.42 | 0.69 | > 30 |  |  | > 30 | 3.78 | 16.4 | 8.13 | 0.002 | 0.003 | 1140 | 37.1 | 0.03 | 100 | 
3 | COc1cccc(C2=NC(C(F)(F)F)(C(F)(F)F)c3c(n(CC(C)C)c(=O)[nH]c3=O)N2)c1 | 7.2 | 7.2 | 22.7 | 26.4 |  |  |  |  |  |  |  |  |  |  |  |  |  |  |  |  | 
4 | Cn1c2c(c(=O)n(C)c1=O)C(C(F)(F)F)(C(F)(F)F)NC(c1ccc(Cl)cc1)=N2 | 0.65 | 0.69 | 20.9 | 19.7 | 4.79 | 9.78 | 3.57 | > 30 | Dose-dependent effect | Active | 4.01 | 0.41 | > 30 | > 30 | 0.011 | 0.007 | 45 | 65.1 | 1.45 | 50 | Activity (Rattus norvegicus [16]): Active; Activity (Rattus norvegicus [17]): Active
5 | O=c1[nH]c(=O)n(Cc2ccccc2)c2c1C(C(F)(F)F)(C(F)(F)F)N=C(c1cccs1)N2 | 1.3 | 1.5 | 36.2 | 32 |  |  |  |  |  |  |  |  |  |  |  |  |  |  |  |  | 
6 | COc1ccc2c(c1)N(c1ccccc1F)C(=O)[C@@]2(CCC(=O)O)NC(=O)c1cc2ccccc2cn1 |  |  |  |  |  |  |  |  |  |  |  |  |  |  |  |  |  |  |  |  | IC50 [18]: 21 µM
